Measurements published in ChEMBL document CHEMBL3751823, “Design, synthesis and antitrypanosomal activities of 2,6-disubstituted-4,5,7-trifluorobenzothiophenes” (Eur J Med Chem, 2016).

Columns and labels:
[1] = tested on: Trypanosoma brucei rhodesiense; test: Antitrypanosomal activity against Trypanosoma brucei rhodesiense STIB 900 after 72 hrs by alamar blue assay; format: functional, organism-based; conditions: STIB 900, 72 h
Procedure, shortened: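 Bloodstream forms of clone STIB 900 (patient isolate, Tanzania 1982), 1 × 10^3 per well, exposed to 3-fold serial dilutions from a top concentration of 30 μg/ml. DMSO stocks were diluted in medium. Incubation 72 h at 37 °C, 5% CO2, in triplicate. Alamar Blue was then added for 2-4 h more. Fluorescence read at ex 530/em 580 nm, IC50 by curve fit.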

MCF7 = test: Cytotoxicity against human MCF7 cells assessed as inhibition of cell proliferation; format: cell-based
[2] = Selectivity index, ratio of IC50 for cytotoxicity against human MCF7 cells to IC50 for Trypanosoma brucei rhodesiense STIB 900; format: toxicity, cell-based; conditions: read-out: Ratio IC50

SMILES | IC50 [1] [µM] | IC50 (MCF7) [µM] | selectivity ratio [2]
COC(=O)c1cc2c(F)c(F)c(-n3cnc4ccccc43)c(F)c2s1 | 0.6 | > 12 | > 20
O=C(c1ccccc1)c1cc2c(F)c(F)c(Sc3ccccc3Br)c(F)c2s1 | 9.8 | > 25 | 
O=C(c1ccccc1)c1cc2c(F)c(F)c(Oc3ccccc3Br)c(F)c2s1 | 15.9 | > 25 | 
O=C(c1ccccc1)c1cc2c(F)c(F)c(-n3ccnc3)c(F)c2s1 | 33 | > 60 | 
O=C(c1ccccc1)c1cc2c(F)c(F)c(-n3cnc4ccccc43)c(F)c2s1 | 0.53 | > 25 | 50
O=C(CSc1c(F)c(F)c2cc(C(=O)c3ccccc3)sc2c1F)c1ccccc1 | > 10 | > 50 | 
CC(C)(C)c1ccc(Sc2c(F)c(F)c3cc(C(=O)c4ccccc4)sc3c2F)cc1 | 31.4 | > 25 | 
Nc1nc(N)nc(Nc2ccc([As]3SCC(CO)S3)cc2)n1 (configuration not stated) [MELARSOPROL] | 0.051 |  | 

Further lines, with some results ahead:

IC50 [1] [µM] | SMILES | IC50 (MCF7) [µM] | selectivity ratio [2]
30 | COC(=O)c1cc2c(F)c(F)c(Oc3ccccc3Br)c(F)c2s1 | > 25 | 
11.9 | COC(=O)c1cc2c(F)c(F)c(Sc3ccccc3Br)c(F)c2s1 | > 25 | 
67.2 | COC(=O)c1cc2c(F)c(F)c(Sc3ccc(C(C)(C)C)cc3)c(F)c2s1 | > 50 | 
130 | COC(=O)c1cc2c(F)c(F)c(-n3ccnc3)c(F)c2s1 | > 100 | 
> 10 | COC(=O)CSc1c(F)c(F)c2cc(C(=O)OC)sc2c1F | > 25 | 
